The subject of data set [1] is Streptococcus pneumoniae. Put plainly: Antibacterial activity against Streptococcus pneumoniae after 24 hrs by microdilution method. It is filed as functional. Put shortly:
(§1)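 Broth microdilution in Mueller–Hinton medium run on an automated liquid handler. Compounds dissolved in DMF (5 mg/ml stock) and tested in medium from 64 to 0.125 µg/ml. Plates incubated 24 h at 37 °C, then growth read as absorbance at 600 nm. MIC taken as the concentration giving 90% growth inhibition.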

For data set [2], the system named is Saccharomyces cerevisiae. Put plainly: Toxicity against Saccharomyces cerevisiae. It is filed as organism-based. The following applies: in vivo. Put shortly: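 Yeast used as a surrogate for eukaryotic cell toxicity. Microdilution in Mueller–Hinton medium with compound from a DMF stock (5 mg/ml), final range 64 to 0.125 µg/ml. Incubated 24 h at 37 °C, with optical density read at 600 nm. MIC defined as the concentration inhibiting growth by 90%.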

In data set [3] the test system is Streptococcus pyogenes. The experiment in a line: Antibacterial activity against Streptococcus pyogenes after 24 hrs by microdilution method. It is filed as functional. A digest of the protocol:
as §1

Data set [4] concerns Staphylococcus aureus. Put plainly: Antibacterial activity against Staphylococcus aureus-M after 24 hrs by microdilution method. It is filed as functional. Put shortly:
as §1

Data set [5] concerns Streptococcus pyogenes. Put plainly: Antibacterial activity against Streptococcus pyogenes-M after 24 hrs by microdilution method. It is filed as functional. Put shortly:
as §1
In general terms: Dilution methods test growth across graded concentrations, often in twofold steps.

Data set [6] concerns Haemophilus influenzae. Put plainly: Antibacterial activity against Haemophilus influenzae after 24 hrs by microdilution method. It is filed as functional. Put shortly: as §1
The test system of data set [7] is Streptococcus pneumoniae. The experiment in a line: Antibacterial activity against Streptococcus pneumoniae-M after 24 hrs by microdilution method. It is filed as functional. A digest of the protocol:
as §1

Data set [8] has as its system Staphylococcus aureus. The experiment in a line: Antibacterial activity against Staphylococcus aureus-cMLS after 24 hrs by microdilution method. It is filed as functional. Put shortly:
as §1

Converted amounts (≈) assume the structure as drawn.

For `CC[C@H]1OC(=O)/C(C)=C\[C@H](C)[C@@H](O[C@@H]2O[C@H](C)C[C@H](N(C)C)[C@H]2O)[C@](C)(OC)C[C@@H](C)CN(C(=O)Nc2ccc(Cl)cc2Cl)[C@H](C)[C@@H](O)[C@]1(C)O`, the MIC was 8 mg/L (≈ 10.5 µM) in data set [1]; 32 mg/L (≈ 42.1 µM) in data set [3]; over 64 mg/L in data set [4]; over 64 mg/L in data set [5]; over 64 mg/L in data set [6]; 16 mg/L (≈ 21 µM) in data set [7]. The compound further showed an MIC in data set [8] of over 64 mg/L. Moreover, in data set [2], the Activity entry is “Non-toxic”.
As for `CC[C@H]1OC(=O)[C@H](C)[C@@H](O)[C@H](C)[C@@H](O[C@@H]2O[C@H](C)C[C@H](N(C)C)[C@H]2O)[C@](C)(OC)C[C@@H](C)CN(C(=O)Nc2ccc(Cl)cc2Cl)[C@H](C)[C@@H](O)[C@]1(C)O`, the MIC in data set [1], in data set [3], in data set [4], in data set [5], in data set [6] and in data set [7] was over 64 mg/L each time. The MIC in data set [8] is over 64 mg/L. Moreover, in data set [2], the Activity entry is “Non-toxic”.
Consider `CC[C@H]1OC(=O)[C@H](C)[C@@H](O)[C@H](C)[C@@H](O[C@@H]2O[C@H](C)C[C@H](N(C)C)[C@H]2O)[C@](C)(O)C[C@@H](C)CN(C(=O)Nc2ccccc2C(F)(F)F)[C@H](C)[C@@H](O)[C@]1(C)O`, for which the MIC in data set [1], in data set [3], in data set [4], in data set [5], in data set [6] and in data set [7] was over 64 mg/L in each case. For the same compound, in data set [8], the MIC is over 64 mg/L. The Activity result in data set [2] is “Non-toxic”.
With `CC[C@H]1OC(=O)[C@H](C)[C@@H](O)[C@H](C)[C@@H](O[C@@H]2O[C@H](C)C[C@H](N(C)C)[C@H]2O)[C@](C)(O)C[C@@H](C)CN(C(=O)NC(C)C)[C@H](C)[C@@H](O)[C@]1(C)O`, the MIC in data set [1], in data set [3], in data set [4], in data set [5], in data set [6] and in data set [7] was over 64 mg/L in each case. This compound also showed an MIC in data set [8] of over 64 mg/L. Moreover, the Activity entry in data set [2] is “Non-toxic”.
In the case of `CC[C@H]1OC(=O)[C@H](C)[C@@H](OC(=O)Cc2ccc([N+](=O)[O-])cc2)[C@H](C)[C@@H](O[C@@H]2O[C@H](C)C[C@H](N(C)C)[C@H]2O)[C@](C)(O)C[C@@H](C)CN(C(=O)Nc2ccc(Cl)cc2Cl)[C@H](C)[C@@H](O)[C@]1(C)O`, the MIC in data set [1] worked out at 2 mg/L (≈ 2.16 µM); in data set [3], 4 mg/L (≈ 4.31 µM); in data set [4], 32 mg/L (≈ 34.5 µM); in data set [5], 32 mg/L (≈ 34.5 µM); in data set [6] it was 32 mg/L (≈ 34.5 µM); in data set [7], 4 mg/L (≈ 4.31 µM). The compound also had an MIC in data set [8] of 32 mg/L (≈ 34.5 µM). Also, the Activity entry in data set [2] is reported as “Non-toxic”.
Take `CC[C@H]1OC(=O)/C(C)=C\[C@H](C)[C@@H](O[C@@H]2O[C@H](C)C[C@H](N(C)C)[C@H]2O)[C@](C)(OC)C[C@@H](C)CN(C(=O)NC(C)C)[C@H](C)[C@@H](O)[C@]1(C)O`: the MIC in data set [1] is 8 mg/L (≈ 12.2 µM); in data set [3], 16 mg/L (≈ 24.3 µM); in data set [4], over 64 mg/L; in data set [5], over 64 mg/L; in data set [6] it was over 64 mg/L; in data set [7] it was over 64 mg/L. Moreover, the MIC in data set [8] was over 64 mg/L. The Activity result in data set [2] is listed as “Non-toxic”.
